Measured values: ChEMBL document CHEMBL2311392, “Differential interactions of rifabutin with human and bacterial membranes: implication for its therapeutic and toxic effects” (J Med Chem, 2013)

What was measured:
[1] = Drug localization in DPH probe-labeled DMPG liposomes at 37 +/- 0.1 degC by fluorescence quenching; assay type: physicochemical
Method in brief: (§1)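 LUVs (100 nm extrusion) of DMPC or DMPG at 500 μM total lipid in HEPES 0.01 M, I = 0.1 M (NaCl), pH 7.4, labelled with DPH or DPH-PA (probe:lipid 1:300). Drug (0–27 μM) incubated 30 min at 37.0 °C in the dark. Steady-state intensity (ex 357/360, em 427/430 nm) and lifetime read, corrected for quencher absorbance. Membrane drug concentration taken from Kp. Stern–Volmer constants obtained at 37.0 and 42.0 °C.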

[2] = Drug localization in DPH probe-labeled DMPC liposomes at 42 +/- 0.1 degC by fluorescence quenching; assay type: physicochemical; method in brief: as §1
Lipid bilayer [3] = experiment: Binding affinity to DPH probe-labeled DMPC liposomes assessed as main phase transition temperature at 30 uM by steady-state fluorescence anisotrope (reference value: 24.4 +/- 0.2 degC)
Lipid bilayer [4] = experiment: Binding affinity to DPH probe-labeled DMPG liposomes assessed as main phase transition temperature at 30 uM by steady-state fluorescence anisotrope (reference value: 24.1 +/- 0.5 degC)
Lipid bilayer [5] = experiment: Binding affinity to DPH probe-labeled DMPC liposomes assessed as binding constant by fluorescence quenching assay; method in brief: as §1
[6] = Drug localization in DPH-PA probe-labeled DMPG liposomes at 42 +/- 0.1 degC by fluorescence quenching; assay type: physicochemical; method in brief: as §1
Lipid bilayer [7] = experiment: Binding affinity to DPH-PA probe-labeled DMPC liposomes assessed as main phase transition temperature at 30 uM by steady-state fluorescence anisotrope (reference value: 24.6 +/- 0.3 degC); details: Microsome
Lipid bilayer [8] = experiment: Binding affinity to DPH-PA probe-labeled DMPG liposomes assessed as binding constant by fluorescence quenching assay; method in brief: as §1
[9] = Drug localization in DPH probe-labeled DMPC liposomes at 37 +/- 0.1 degC by fluorescence quenching; assay type: physicochemical; method in brief: as §1
[10] = Drug localization in DPH probe-labeled DMPG liposomes at 42 +/- 0.1 degC by fluorescence quenching; assay type: physicochemical; method in brief: as §1
[11] = Drug localization in DPH-PA probe-labeled DMPC liposomes at 42 +/- 0.1 degC by fluorescence quenching; assay type: physicochemical; method in brief: as §1
Lipid bilayer [12] = experiment: Binding affinity to DPH-PA probe-labeled DMPC liposomes assessed as binding constant by fluorescence quenching assay; method in brief: as §1
Lipid bilayer [13] = experiment: Binding affinity to DPH probe-labeled DMPG liposomes assessed as binding constant by fluorescence quenching assay; method in brief: as §1
[14] = Drug localization in DPH-PA probe-labeled DMPG liposomes at 37 +/- 0.1 degC by fluorescence quenching; assay type: physicochemical; method in brief: as §1
[15] = Drug localization in DPH-PA probe-labeled DMPC liposomes at 37 +/- 0.1 degC by fluorescence quenching; assay type: physicochemical; method in brief: as §1
Lipid bilayer [16] = experiment: Binding affinity to DPH-PA probe-labeled DMPG liposomes assessed as main phase transition temperature at 30 uM by steady-state fluorescence anisotrope (reference value: 23.9 +/- 0.3 degC); details: Microsome

KSV [1]: 167 M⁻¹
KSV [2]: 156 M⁻¹
Tm (Lipid bilayer [3]): 24.5 °C
Tm (Lipid bilayer [4]): 24.4 °C
Kq (Lipid bilayer [5]): 2.7e+10 M⁻¹ s⁻¹
KSV [6]: 121 M⁻¹
Tm (Lipid bilayer [7]): 24.5 °C
Kq (Lipid bilayer [8]): 2.6e+10 M⁻¹ s⁻¹
KSV [9]: 216 M⁻¹
KSV [10]: 132 M⁻¹
KSV [11]: 76 M⁻¹
Kq (Lipid bilayer [12]): 2.9e+10 M⁻¹ s⁻¹
Kq (Lipid bilayer [13]): 1.9e+10 M⁻¹ s⁻¹
KSV [14]: 181 M⁻¹
KSV [15]: 165 M⁻¹
Tm (Lipid bilayer [16]): 24.2 °C
Structure (SMILES): CO[C@H]1/C=C/O[C@@]2(C)Oc3c(C)c(O)c4c(c3C2=O)C2=NC3(CCN(CC(C)C)CC3)NC2=C(NC(=O)/C(C)=C\C=C\[C@H](C)[C@H](O)[C@@H](C)[C@@H](O)[C@@H](C)[C@H](OC(C)=O)[C@@H]1C)C4=O [RIFABUTIN]
